Laboratory results taken from article PMC4504105 (Journal of Cancer, 2015).

Experiments:
[1] = test system: 26S proteasomes from PC-3M cells, chymotrypsin-like (CT-L) activity; assay: 26S proteasome activity assay, CT-L; type: biochemical; settings: 1h; for IC50: read-out: IC50 for CT-L, 26S proteasomes, 37°C
[2] = test system: 26S proteasomes from PC-3M cells, trypsin-like (T-L) activity; assay: 26S proteasome activity assay, T-L; type: biochemical; settings: 1h; for IC50: read-out: IC50 for T-L, 26S proteasomes, 37°C
[3] = test system: PC-3M cell xenograft; assay: PC-3M xenograft tumor model; type: in vivo, Balb/c male nude mice; settings: intraperitoneal, twice weekly, day 37
Method in brief: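 Male Balb/c nude mice, 4-5 weeks, SPF. 3×10^6 PC-3M cells in PBS injected s.c. into the right flank. At about 0.2 cm3, randomised to 5 groups of 7: saline, reference inhibitor 1.25 mg/kg, test compound 1.25, 2.25 or 3.25 mg/kg. Dosed i.p. twice weekly, 11 times over 36 days. Volume = a×b²/2, measured before each dose; final measurement on day 37.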

[4] = target: T1, 26S proteasomes from PC-3M cells, post-glutamyl peptide hydrolase (PGPH) activity (Homo sapiens, UniProt P28072); assay: 26S proteasome activity assay, PGPH; type: biochemical; settings: 1h
T1 sequence (P28072 35-239): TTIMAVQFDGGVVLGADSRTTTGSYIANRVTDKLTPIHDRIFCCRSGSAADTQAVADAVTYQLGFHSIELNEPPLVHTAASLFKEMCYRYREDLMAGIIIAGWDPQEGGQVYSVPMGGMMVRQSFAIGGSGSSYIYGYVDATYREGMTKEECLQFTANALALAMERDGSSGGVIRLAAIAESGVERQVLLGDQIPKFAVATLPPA

[5] = test system: PC-3M cells; assay: Cancer cell proliferation; type: cell-based
Method in brief: (§1)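 PC-3M, […] or Bcap37 cells kept in RPMI 1640 with 10% FBS and 1% penicillin/streptomycin, 37°C, 5% CO2. In 96-well plates, treated 48 h with graded concentrations of test compound or of a reference proteasome inhibitor in parallel. Survival by sulforhodamine B staining. IC50 given as mean ± SD, three independent experiments.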

[6] = test system: HL-60 cells; assay: Cancer cell proliferation; type: cell-based; settings: read-out: IC50, proliferation, 48 h
Method in brief: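 HL-60 in RPMI 1640 with 10% FBS and penicillin/streptomycin at 37°C, 5% CO2. Seeded in 96-well format and exposed 48 h to a range of test compound concentrations, with a reference proteasome inhibitor run alongside. Survival by MTT. IC50 reported as mean ± SD over three independent experiments.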

[7] = test system: Bel-7740 cells; assay: Cancer cell proliferation; type: cell-based; settings: read-out: IC50, proliferation, 48 h
Method in brief: as §1

[8] = test system: Bcap37 cells; assay: Cancer cell proliferation; type: cell-based; settings: read-out: IC50, proliferation, 48 h
Method in brief: as §1

[9] = Viscera; type: in vivo, Balb/c male nude mice; settings: all three doses (1.25, 2.25, 3.25 mg/kg), P>0.05
Method in brief: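 Organ index from the PC-3M xenograft mice (male Balb/c nude; saline, reference inhibitor or test compound at 1.25, 2.25, 3.25 mg/kg i.p. twice weekly, 11 doses over 36 days). On day 37, body weight recorded, then mice killed; heart, liver, lung, brain, kidney and spleen excised and weighed. Group means ± SD compared with control by Student's t-test.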

[10] = test system: PC-3M cells; assay: Cell cycle assay; type: cell-based; settings: 48 h
[11] = test system: proteasome β catalytic sites in PC-3M cells; assay: Proteasome activity profiling in intact cells; type: cell-based; settings: 12.5-400 nM, 3 h
Method in brief: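 PC-3M cells treated 3 h with test compound (12.5-400 nM), washed and harvested; proteasomes extracted as for the activity assay. Lysates labelled with Me4BodipyFL-Ahx3Leu3VS (5 μM) for 1 h at 37°C, boiled in sample buffer. 20 μg protein per lane on 12.5% SDS-PAGE, in-gel fluorescence scan. Band integrated optical density quantified; three independent experiments.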

[12] = test system: ubiquitinated and cell cycle proteins in PC-3M cells; assay: Western blot analysis, PC-3M cells; type: cell-based
Method in brief: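 PC-3M cells exposed 48 h to a series of test compound concentrations (12.5-100 nM for cell-cycle proteins), then lysed. 10% SDS-PAGE, nitrocellulose, 5% milk block. Primary antibodies (ubiquitin, wee 1, cyclin B1, p27, p21, GAPDH) overnight at 4°C; anti-mouse/anti-rabbit secondaries; ECL detection. Three independent experiments; Student's t-test against control.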

[13] = test system: cell cycle proteins in PC-3M cell xenograft tumors; assay: Western blot analysis, xenograft tumor tissue; type: in vivo, Balb/c male nude mice; settings: p<0.05
Method in brief: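 Western blot on PC-3M xenograft tumours from mice dosed i.p. twice weekly. Tissue ground and lysed, whole protein on 10% SDS-PAGE, blotted to nitrocellulose, blocked with 5% milk. Primary antibodies against cyclin B1, p21, p27, wee 1 and others overnight at 4°C, then anti-mouse/anti-rabbit secondaries. ECL imaging; Student's t-test against control.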

CC(C)C[C@H](NC(=O)[C@H](Cc1ccccc1)NC(=O)c1cnccn1)B(O)O [PS341, reference compound]
IC50 [1]: 71 ± 1 nM
IC50 [2]: 5350 ± 57 nM
Tumor growth inhibition (final tumor volume) ([3]; 1.25 mg/kg): 49.6%

CC(C)C[C@H](NC(=O)[C@H](Cc1ccc2ccccc2c1)NC(=O)[C@H](CC(C)C)NC(=O)c1cnccn1)B(O)O [YSY01A, N-(2-Pyrazinecarbonyl)-L-leucine-L-(2-naphthyl)-alanine-L-leucine boronic acid]
IC50 [1]: 123 ± 18 nM
CT-L activity inhibited ([1]; various YSY01A concentrations): 34-86%
IC50 [2]: 1240 ± 77 nM
T-L activity inhibited ([2]; various YSY01A concentrations): 12-43%
IC50 ([4]; read-out: IC50 for PGPH, 26S proteasomes, 37°C): 714 ± 44 nM
PGPH activity inhibited ([4]; various YSY01A concentrations): 12-48%
Inhibition efficacy relative to PS341 ([5]; 48h): three times highter
IC50 ([5]; read-out: IC50, proliferation, 48 h): 150 ± 9 nM
IC50 [6]: 170 ± 9.9 nM
IC50 [7]: 286 ± 13.2 nM
IC50 [8]: 879 ± 18.2 nM
Tumor growth inhibition (final tumor volume) ([3]; 1.25 mg/kg): 45.7%
Tumor growth inhibition (final tumor volume) ([3]; 2.25 mg/kg): 52.8%
Tumor growth inhibition (final tumor volume) ([3]; 3.25 mg/kg): 60.1%
Impact on viscera index (body, heart, liver, brain, kidney, spleen and lung) [9]: slightly impacted
Increase of cells in the G2/M phase ([10]; 50 nM): 14%
Increase of cells in the G2/M phase ([10]; 100 nM): 44%
β5i, β2, β2i, β1 and β1i/β5 fluorgenic bands [11]: decreased
Protein (cyclinB1, p21, p27, P-cdc2 (tyr15), wee 1) expression ([12]; 12.5-100 nM, 48 h, p<0.05 versus control): increased
Concentration causing ubiquitinated protein accumulation ([12]; 48h): 25 nM
Protein (cyclinB1, p21, p27, P-cdc2 (tyr15), wee 1) expression from tumor tissue [13]: enhanced
